From ChEMBL document CHEMBL3351240, “Antinociceptive properties of physalins from Physalis angulata” (J Nat Prod, 2014)
Active and inactive are the calls of the source.

Tests used:
Mus musculus [1] = test: Antinociceptive activity in Swiss Webster mouse assessed as increase in latency time at 5 mg/kg, ip measured after 1 hr by hot plate test; type: functional, organism-based; design: dose 5 mg/kg
Summary of the method: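 Hot plate held at 55 ± 1 °C; male Swiss Webster mice; reaction time to hind paw licking or jumping recorded before and after ip dosing (vehicle 5% DMSO in saline); data as difference from baseline; 10 s cutoff; n = 6; two-way ANOVA with Bonferroni.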

Mus musculus [2] = test: Antinociceptive activity in Swiss Webster mouse assessed as inhibition of formalin-induced late phase pain response at 5 mg/kg, ip dosed 40 mins before formalin injection; type: functional, organism-based; design: dose 5 mg/kg
Summary of the method: (§1)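 Mice acclimated 30 min in chamber, dosed ip 40 min before sc injection of 20 μL 2.5% formalin into dorsal hind paw; licking time of injected paw scored 0−10 min (early phase) and 10−30 min (late phase); n = 7−10; ANOVA with Tukey.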

Mus musculus [3] = test: Antinociceptive activity in Swiss Webster mouse assessed as inhibition of formalin-induced early phase pain response at 5 mg/kg, ip dosed 40 mins before formalin injection; type: functional, organism-based; design: dose 5 mg/kg; summary of the method: as §1
Mus musculus [4] = test: Antinociceptive activity in Swiss Webster mouse assessed as increase in reaction time at 5 mg/kg, ip measured after 3 hrs by tail flick test; type: functional, organism-based; design: dose 5 mg/kg
Summary of the method: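 Mice habituated to restraint cylinder 20 min/day for 5 days; distal 2 cm of tail immersed in 48 ± 0.5 °C water; tail withdrawal latency measured before and after ip dosing (5% DMSO/saline vehicle); 10 s cutoff; n = 6; two-way ANOVA with Bonferroni.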

Mus musculus [5] = test: Antinociceptive activity in Swiss Webster mouse assessed as inhibition of acetic acid-induced abdominal constrictions at 10 mg/kg, ip dosed 40 mins before acetic acid injection; type: functional, organism-based; design: dose 10 mg/kg; conditions: Abdomen
Summary of the method: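 Male Swiss Webster mice dosed ip 40 min before ip acetic acid 0.8% v/v (10 mL/kg). Writhes (abdominal contraction with hind limb stretching) counted 0–30 min after injection in a glass cylinder. Mean writhing scores ± SEM, n = 10 per group; ANOVA with Tukey.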

Mus musculus [6] = test: Antinociceptive activity in Swiss Webster mouse assessed as inhibition of formalin-induced late phase pain response at 10 mg/kg, ip dosed 40 mins before formalin injection; type: functional, organism-based; design: dose 10 mg/kg
Summary of the method: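 Mice acclimated 30 min, dosed ip 40 min before 20 μL 2.5% formalin sc into dorsal hind paw. Licking time of injected paw scored 10–30 min (late phase), mirror-aided observation. Mean ± SEM, n = 7−10; ANOVA with Tukey.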

Mus musculus [7] = test: Antiinflammatory activity in Swiss Webster mouse assessed as reduction in paw edema at 2 mg/kg, ip dosed 40 mins before CFA injection and measured 2 to 6 hrs post CFA stimulus; type: functional, organism-based; design: dose 2 mg/kg
Summary of the method: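 Male Swiss Webster mice given drug ip (dexamethasone in 10% ethanol in saline) 40 min before intraplantar CFA (20 μL). Paw volume by plethysmometer before and after CFA, at 2, 4, 6 h; expressed as percent increase in paw volume. Mean ± SEM, n = 6; two-way ANOVA with Bonferroni.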

Mus musculus [8] = test: Antiinflammatory activity in Swiss Webster mouse assessed as reduction in hyperalgesia at 2 mg/kg, ip dosed 40 mins before CFA injection and measured 2 to 6 hrs post CFA stimulus; type: functional, organism-based; design: dose 2 mg/kg
Summary of the method: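 Male Swiss Webster mice (22−28 g) given drug ip (dexamethasone in 10% ethanol in saline) 40 min before 20 μL CFA (1 mg/mL heat-killed M. tuberculosis in paraffin oil/mannide monooleate) sc into right hind paw plantar region. Mechanical threshold by von Frey filaments, up−down method, at 2, 4, 6 h. Mean ± SEM, n = 6; two-way ANOVA with Bonferroni.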

Mus musculus [9] = test: Reduction in TNFalpha level in Swiss Webster mouse 2 mg/kg, ip dosed 40 mins before CFA injection and measured 3 hrs post CFA stimulus by ELISA method; type: functional, organism-based; design: dose 2 mg/kg; conditions: at 2 mg/kg
Summary of the method: (§2)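 Mice dosed ip (dexamethasone in 10% ethanol in saline) 40 min before intraplantar CFA; paw skin removed under terminal halothane anesthesia, homogenized 100 mg/mL in PBS with 0.4 M NaCl, 0.05% Tween 20 and protease inhibitors, centrifuged 3000g 10 min, supernatant frozen −70 °C; cytokine by ELISA as pg/mL. n = 6; two-way ANOVA with Bonferroni.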

Mus musculus [10] = test: Reduction in IL1-beta level in Swiss Webster mouse 2 mg/kg, ip dosed 40 mins before CFA injection and measured 3 hrs post CFA stimulus by ELISA method; type: functional, organism-based; design: dose 2 mg/kg; conditions: at 2 mg/kg; summary of the method: as §2
Mus musculus [11] = test: CNS toxicity in Swiss Webster mouse assessed as reduction in motor performance at 10 mg/kg, ip after 40 mins by open field test; type: organism-based; design: dose 10 mg/kg, route intraperitoneal; conditions: in vivo
Summary of the method: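 Open-field test 40 min after ip dosing: mice placed singly in 40 × 60 × 50 cm box with 12 floor squares; squares crossed with all four paws counted over 3 min; n = 6; one-way ANOVA with Tukey.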

Mus musculus [12] = test: CNS toxicity in Swiss Webster mouse assessed as reduction in motor performance at 10 mg/kg, ip after 40 mins by rotarod test; type: organism-based; design: dose 10 mg/kg, route intraperitoneal; conditions: in vivo
Summary of the method: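 Rota-rod test: 3 cm bar at 8 rpm; mice pre-selected 24 h earlier by remaining on bar for two consecutive 120 s periods; placed on rod 40 min after ip dosing; time on bar recorded up to 120 s; n = 6; one-way ANOVA with Tukey.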

CN1CC[C@]23c4c5ccc(O)c4O[C@H]2[C@@H](O)C=C[C@H]3[C@H]1C5
Activity (Mus musculus [1]): Active | inhibition (Mus musculus [2]): Active | inhibition (Mus musculus [3]): Active | Activity (Mus musculus [4]): Active

COc1ccc2c(c1)c(CC(=O)O)c(C)n2C(=O)c1ccc(Cl)cc1
inhibition (Mus musculus [5]): Active | inhibition (Mus musculus [6]): Active

C[C@@H]1C[C@H]2[C@@H]3CCC4=CC(=O)C=C[C@]4(C)[C@@]3(F)[C@@H](O)C[C@]2(C)[C@@]1(O)C(=O)CO
inhibition (Mus musculus [7]): Active | inhibition (Mus musculus [8]): Active | inhibition (Mus musculus [9]): Active | inhibition (Mus musculus [10]): Active

CN1C(=O)CN=C(c2ccccc2)c2cc(Cl)ccc21 [DIAZEPAM]
Activity (Mus musculus [11]): Toxic | Activity (Mus musculus [12]): Toxic
